Test results as given in ChEMBL document CHEMBL4706606, “Re-evaluating pretomanid analogues for Chagas disease: Hit-to-lead studies reveal both in vitro and in vivo trypanocidal efficacy” (Eur J Med Chem, 2020).
Values after ≈ are worked out from the molar mass of the structure shown. Active and inactive are the calls of the source. No cut-off for these calls is given here.

Experiments:
Trypanosoma cruzi [1] = assay: Antitrypanosomal activity against Trypanosoma cruzi Tulahuen strain C2C4 amastigotes infected in rat L6 cells assessed as inhibition of parasite growth incubated for 96 hrs by chlorophenol red-fl-D-galactopyranoside based colorimetric analysis; type: functional, organism-based; conditions: for IC50: Tulahuen strain C2C4, L6, 96 h; for IC90: Tulahuen strain C2C4, L6, time 96 hrs
In short: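 Tulahuen strain TcVI T. cruzi expressing β-galactosidase, grown in L6 rat skeletal myoblast host cells. IC50/IC90 growth inhibition. Each value is the mean of ≥2 independent determinations using fresh sample stock.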

L6 = assay: Cytotoxicity against rat L6 cells assessed as reduction in cell viability incubated for 72 hrs by alamar blue assay; type: ADME, cell-based; conditions: L6, 72 h
[2] = Selectivity index, ratio of IC50 for cytotoxicity against rat L6 cells to IC50 for antitrypanosomal activity against Trypanosoma cruzi Tulahuen strain C2C4 amastigotes infected in rat L6 cells
Trypanosoma cruzi [3] = assay: Antitrypanosomal activity against Trypanosoma cruzi Tulahuen strain C2C4 amastigotes infected in […] cells assessed as reduction in parasite growth incubated for 48 hrs by chlorophenol red-fl-D-galactopyranoside based colorimetric analysis; type: functional, organism-based; conditions: for IC50: Tulahuen strain C2C4, NIH3T3, 48 h; for IC90: Tulahuen strain C2C4, NIH3T3, time 48 hrs
[4] = Cytotoxicity against rat 3T3 cells assessed as reduction in cell viability incubated for 72 hrs by alamar blue assay; type: ADME, cell-based; conditions: NIH3T3, 72 h
Trypanosoma cruzi [5] = assay: Antitrypanosomal activity against Trypanosoma cruzi Tulahuen strain C2C4 amastigotes infected in […] cells assessed as reduction in parasite growth incubated for 48 hrs by chlorophenol red-fl-D-galactopyranoside based colorimetric analysis relative to control; type: functional
[6] = Inhibition of Trypanosoma cruzi Tulahuen C4 strain CYP51 expressed in Escherichia coli by fluorescence based assay
[7] = Selectivity index, ratio of IC50 for cytotoxicity against rat 3T3 cells to IC50 for antitrypanosomal activity against Trypanosoma cruzi Tulahuen strain C2C4 amastigotes infected in rat 3T3 cells; conditions: 3T3 cells
[8] = Kinetic solubility of compound in water sonicated for 15 mins by HPLC analysis
[9] = Half life in human liver microsomes incubated for 60 mins
Trypanosoma cruzi [10] = assay: Antitrypanosomal activity against Trypanosoma cruzi amastigotes assessed as inhibition of parasite growth at 10 ug/ml relative to control
[11] = Metabolic stability in CD-1 mouse liver microsomes assessed as parent compound remaining incubated for 1 hr; type: ADME, Microsome
In short: (§1)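 Pooled human or CD-1 mouse liver microsomes at 0.4 mg/mL microsomal protein. Percent parent remaining after 1 h incubation.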

[12] = Metabolic stability in human liver microsomes assessed as parent compound remaining incubated for 1 hr; type: ADME, Microsome; conditions: read-out: Stabilty; in short: as §1
Trypanosoma cruzi [13] = assay: Antitrypanosomal activity against bloodstream trypomastigotes form of Trypanosoma cruzi CL Brener infected in BALB/c mouse assessed as reduction in parasitemia at 100 mg/kg, po qd administered for 5 days starting from day 114 post infection followed by cyclophosphamide induced immunosuppression on days 135, 139 and 143 post infection and measured for 149 days by bioluminescence analysis; type: functional, organism-based; conditions: time 5.0 day
In short: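 Female BALB/c mice, 8 weeks old, ~18 g, 5 per group. Infected i.p. with 10^3 bloodstream trypomastigotes of bioluminescent CL Brener (pTRIX2-RE9h). From day 114 p.i., oral dosing once daily for 5 days: reference drugs at 100 mg/kg in HPMC-SV with 5% DMSO, PEG400 vehicle at 50 mg/kg. Cyclophosphamide 200 mg/kg i.p. on days 135, 139 and 143. Final imaging day 149. Ex vivo organ bioluminescence days 149-151.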

IC50 (Trypanosoma cruzi [1]) | IC90 (Trypanosoma cruzi [1]) | IC50 (Trypanosoma cruzi [3]) | IC90 (Trypanosoma cruzi [3]) | solubility kinetic at 0.25 h [8] | Compound | IC50 (L6) | selectivity ratio [2] | IC50 [4] | %max (Trypanosoma cruzi [5]) | IC50 [6] | further results
1200 nM |  |  |  |  | O=[N+]([O-])c1cn2c(n1)OCC(OCc1ccc(OCc3ccccc3)cc1)C2 (configuration not stated) |  |  |  |  |  | 
53 nM | 330 nM |  |  |  | O=[N+]([O-])c1cn2c(n1)OC(COc1ncc(-c3ccc(OC(F)(F)F)cc3)cn1)CC2 (configuration not stated) | 19000 nM | 358 |  |  |  | 
 |  | 190 nM | 440 nM |  | O=[N+]([O-])c1cn2c(n1)OC[C@H](OCC#Cc1ccc(OC(F)(F)F)cc1)C2 |  |  | > 37000 nM | 99% | > 10000 nM | selectivity ratio [7]: > 195
 |  | 1700 nM | 4100 nM |  | CC1(COc2ccc(OC(F)(F)F)cc2)Cn2c(Br)cnc2O1 (configuration not stated) |  |  | > 73000 nM | 87% | 530 nM | selectivity ratio [7]: > 43
280 nM | 440 nM |  |  | 0.13 µg/mL (≈ 0.303 µM) | O=[N+]([O-])c1cn2c(n1)S(=O)(=O)CC(OCc1ccc(COc3ccccc3)cc1)C2 (configuration not stated) | > 100000 nM | > 357 |  |  |  | half-life at 1 h [9]: 1.72 h; inhibition at 10 µg/mL (Trypanosoma cruzi [10]): 95%
460 nM | 1300 nM |  |  | 0.61 µg/mL (≈ 1.5 µM) | CC1(COc2ccc(OC(F)(F)F)cc2Cl)CCn2cc([N+](=O)[O-])nc2O1 (configuration not stated) | > 100000 nM |  |  |  |  | 
250 nM | 710 nM | 280 nM | 410 nM | < 0.1 µg/mL | O=[N+]([O-])c1cn2c(n1)OC[C@H](OCc1ccc(-c3ccc(C(F)(F)F)cc3Cl)cc1)C2 | 29000 nM | 116 | > 37000 nM | 100% | 7600 nM | remaining at 1 h [11]: 83%; remaining at 1 h [12]: 76%; selectivity ratio [7]: > 132
 |  |  |  |  | CSc1ccc(OCc2ncc([N+](=O)[O-])n2C)cc1 |  |  |  |  |  | Activity (Trypanosoma cruzi [13]): Active
560 nM | 1900 nM |  |  | 0.95 µg/mL (≈ 2.43 µM) | CC1(COc2ccc(OC(F)(F)F)c(F)c2)CCn2cc([N+](=O)[O-])nc2O1 (configuration not stated) | 68000 nM |  |  |  |  | 
240 nM | 1100 nM | 570 nM | 1000 nM | < 0.1 µg/mL | O=[N+]([O-])c1cn2c(n1)OC[C@H](OCc1ccc(-c3ccc(OC(F)(F)F)cc3Cl)cc1)C2 | 25000 nM | 104 | > 37000 nM | 99% | > 10000 nM | remaining at 1 h [11]: 76%; remaining at 1 h [12]: 85%; selectivity ratio [7]: > 65
4800 nM | > 10000 nM |  |  |  | O=[N+]([O-])c1cn2c(n1)OC[C@@H](OCc1ccc(-c3ccc(C(F)(F)F)cc3Cl)cn1)C2 | 57000 nM | 12 |  |  |  | 
 |  | 220 nM | 850 nM | 9.5 µg/mL (≈ 25.4 µM) | CC1(COc2ccc(OC(F)(F)F)cc2)CCn2nc([N+](=O)[O-])nc2O1 (configuration not stated) |  |  | > 37000 nM | 96% | > 10000 nM | remaining at 1 h [11]: 92%; remaining at 1 h [12]: 91%; selectivity ratio [7]: > 168
5700 nM | > 10000 nM |  |  |  | O=[N+]([O-])c1cn2c(n1)OC[C@@H](OCc1ccc(-c3ccc(OC(F)(F)F)cc3Cl)cc1)C2 | 19000 nM | 3.3 |  |  |  | 
49 nM | 310 nM | 390 nM | 2600 nM |  | O=[N+]([O-])c1cn2c(n1)OC[C@H](OCc1ccc(-c3ccc(OC(F)(F)F)cc3)cn1)C2 | 51000 nM |  | > 73000 nM | 80% | > 10000 nM | 
170 nM | 560 nM |  |  |  | O=[N+]([O-])c1cn2c(n1)OC(COc1ccc(-c3ccc(F)cc3)nc1)CC2 (racemic) |  |  |  |  |  | 
60000 nM |  |  |  |  | O=[N+]([O-])c1cn2c(n1)OC[C@@H](OCc1ccc(-c3ccccc3)cc1)C2 |  |  |  |  |  | 
> 10000 nM | > 10000 nM |  |  |  | O=[N+]([O-])c1cn2c(n1)OC[C@@H](OCc1cccc(-c3cccc(OC(F)(F)F)c3)c1)C2 | 13000 nM |  |  |  |  | inhibition at 10 µg/mL (Trypanosoma cruzi [10]): 65%
 |  |  |  |  | O=[N+]([O-])c1cn2c(n1)OC(COc1ccc(-c3ccc(OC(F)(F)F)cc3)nc1)CC2 (configuration not stated) |  |  |  | 100% |  | 
